Results: ChEMBL document CHEMBL3875231, “From Dynamic Combinatorial Chemistry to in Vivo Evaluation of Reversible and Irreversible Myeloperoxidase Inhibitors” (ACS Med Chem Lett, 2017)
Active and inactive are the calls of the source. The calls are words filed in the database; no cut-off is given here.

Columns and labels:
[1] = biological target: T1, Myeloperoxidase (Homo sapiens) (UniProt P05164); assay: Inhibition of human MPO assessed as residual activity in presence of H2O2; set-up: concentration or dose not given beside the values
T1 sequence (whole entry): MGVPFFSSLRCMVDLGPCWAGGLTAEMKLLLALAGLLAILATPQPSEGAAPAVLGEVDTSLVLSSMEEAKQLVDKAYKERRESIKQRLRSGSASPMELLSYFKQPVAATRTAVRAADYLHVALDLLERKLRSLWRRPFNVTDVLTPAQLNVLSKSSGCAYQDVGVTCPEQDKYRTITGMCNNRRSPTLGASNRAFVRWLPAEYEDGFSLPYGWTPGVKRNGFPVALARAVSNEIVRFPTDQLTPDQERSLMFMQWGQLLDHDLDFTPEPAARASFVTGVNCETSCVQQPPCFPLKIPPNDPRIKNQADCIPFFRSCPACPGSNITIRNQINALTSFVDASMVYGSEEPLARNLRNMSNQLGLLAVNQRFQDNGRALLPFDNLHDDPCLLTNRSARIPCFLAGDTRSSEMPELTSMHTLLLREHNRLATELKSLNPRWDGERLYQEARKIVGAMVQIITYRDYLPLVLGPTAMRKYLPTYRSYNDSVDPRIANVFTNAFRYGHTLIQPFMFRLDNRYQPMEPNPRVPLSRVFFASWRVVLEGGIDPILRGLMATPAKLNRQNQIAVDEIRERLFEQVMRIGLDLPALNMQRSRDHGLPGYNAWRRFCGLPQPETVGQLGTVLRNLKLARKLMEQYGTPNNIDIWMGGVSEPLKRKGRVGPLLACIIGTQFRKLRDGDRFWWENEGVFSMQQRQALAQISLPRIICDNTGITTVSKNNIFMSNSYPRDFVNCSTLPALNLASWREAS
Method in brief: (§1)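 Ligand and MPO were mixed with or without H2O2, then diluted 100-fold, and the residual enzymatic activity was measured. An H2O2-alone mixture served as control.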

[2] = biological target: T1, Myeloperoxidase (Homo sapiens); assay: Inhibition of human MPO assessed as residual activity in absence of […]; set-up: concentration or dose not given beside the values; method in brief: as §1
[3] = biological target: T1, Myeloperoxidase (Homo sapiens); assay: Inhibition of human MPO assessed as rate constant for reduction of PorFe(4)=O to PorFe(4)-OH in presence of H2O2 by stopped-flow method
[4] = biological target: T1, Myeloperoxidase (Homo sapiens); assay: Irreversible inhibition of human MPO in presence of H2O2 by stopped-flow method
[5] = biological target: T1, Myeloperoxidase (Homo sapiens); assay: (§2) Inhibition of human MPO; set-up: concentration or dose not given beside the values; settings: concentration not given here
[6] = biological target: T2, Myeloperoxidase (Homo sapiens, UniProt P05164); assay: as §2
T2 sequence (P05164 whole entry): T1 sequence (whole entry)

[7] = system: Rattus norvegicus; assay: Ex vivo inhibition of MPO activity in peritoneal exudate of Wistar albino rat model of carrageenan-induced inflammation assessed as reduction in H2O2-dependent oxidation of TMB at 10 mg/kg, iv measured after 24 hrs; type: functional, organism-based
Method in brief: (§3)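 Male Wistar Han rats had inflammation induced by intraperitoneal carrageenan, then received ligand at 10 mg/kg intravenously. Peritoneal liquid was collected. MPO concentration was measured at 24 h, and MPO activity at 24 h and at 48 h after drug administration. Comparators were carrageenan-only rats and reference rats not treated with carrageenan.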

[8] = biological target: T1, Myeloperoxidase (Homo sapiens); assay: Inhibition of human MPO assessed as soret band formation at 429 nanometer in presence of H2O2 by stopped-flow method
[9] = biological target: T1, Myeloperoxidase (Homo sapiens); assay: Reversible inhibition of human MPO assessed as rate constant for reduction of PorFe(4)-OH to ferric MPO in presence of H2O2 by stopped-flow method
[10] = system: Rattus norvegicus; assay: Ex vivo inhibition of MPO activity in peritoneal exudate of Wistar albino rat model of carrageenan-induced inflammation assessed as reduction in H2O2-dependent oxidation of TMB at 10 mg/kg, iv measured after 48 hrs; type: functional, organism-based; method in brief: as §3
[11] = system: Rattus norvegicus; assay: Anti-inflammatory activity in Wistar albino rat assessed as inhibition of carrageenan-induced MPO release at 10 mg/kg, iv measured after 24 hrs by ELISA; type: functional, organism-based; method in brief: as §3
[12] = biological target: T2, Myeloperoxidase; assay: Irreversible inhibition of MPO (unknown origin)
Method in brief: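 MPO was preincubated with ligand, with or without H2O2, alongside an H2O2-alone control. The mixture was then diluted 100-fold, residual enzymatic activity was measured, and inactivation was expressed as percent loss of activity.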

Molecule `COc1cc(/C=N/Nc2nncc3ccccc23)ccc1O` has an Activity [1] of 22%, an Activity [2] of 87% and a K [3] of 2.8 ×10⁵ /M/s. For the same molecule, the inhibition [4] was “Active”, the inhibition [5] was 82% and the IC50 [6] was 0.34 µM.

For `CN(C)c1ccc(/C=N/Nc2nncc3ccccc23)cc1`, the inhibition [7] was “Active”, the Activity [1] was 92% and the Activity [2] was 93%. For the same molecule, the K [3] was 7.1 ×10⁵ /M/s, the inhibition [5] was 100% and the IC50 [6] was 0.08 µM. The inhibition [8] was “Active” and the K [9] was 89.3 M⁻¹ s⁻¹.

Work on `CN(C)c1ccc(/C=N/NC(=O)c2ccncc2)cc1` [N'-(4-DIMETHYLAMINOBENZYLIDENE)ISONICOTINOHYDRAZIDE] yielded an Activity [1] of 93%, an Activity [2] of 91% and an inhibition [5] of 100%. For the same molecule, the IC50 [6] was 1.62 µM.

In the case of `COc1ccc(/C=N/Nc2nncc3ccccc23)cc1O`, the inhibition [10] is reported as “Active”, the inhibition [7] is reported as “Active” and the Activity [1] is reported as 25%. The Activity [2] was 93%, the inhibition [11] was “Active” and the inhibition [5] was 91%. It also gave an IC50 [6] of 0.15 µM.

For `COc1ccc(/C=N/Nc2ccc(F)cc2)cc1O`, the Activity [1] was 92%, the Activity [2] was 81% and the inhibition [5] was 91%. The IC50 [6] was 1.13 µM.

Molecule `CN(C)c1ccc(/C=N/Nc2ccc(F)cc2)cc1` has an Activity [1] of 84%, an Activity [2] of 87% and an inhibition [5] of 100%. It also gave an IC50 [6] of 3.1 µM.

`COc1cc(/C=N/Nc2ccc(F)cc2)ccc1O` was tested, and the Activity [1] was 98%, the Activity [2] was 89% and the inhibition [5] was 82%. The IC50 [6] was 1.2 µM.

For `OC/C=N/Nc1ccc(F)cc1`, the Activity [1] was 97%, the Activity [2] was 107% and the IC50 [6] was > 5 µM.

`O=C(N/N=C/CO)c1ccncc1` was tested, and the Activity [1] was 94%, the Activity [2] was 100% and the IC50 [6] was > 5 µM.

Molecule `COc1cc(/C=N/NC(=O)c2ccncc2)ccc1O` [FTIVAZIDE] has an Activity [1] of 91%, an Activity [2] of 96% and an inhibition [5] of 82%. For the same molecule, the IC50 [6] was 0.46 µM.

With `NNc1nncc2ccccc12` [HYDRALAZINE] the Activity [1] was 19%, the Activity [2] was 92% and the K [3] was 7.1 ×10⁵ /M/s. The inhibition [5] was 61%, the IC50 [6] was 0.9 µM and the IC50 [12] was 0.9 µM.

`Cc1ccc(NN)cc1` was tested, and the inhibition [5] was 61%.

With `NNC(=O)c1ccncc1` [ISONIAZID] the Activity [1] was 64%, the Activity [2] was 98% and the inhibition [5] was 61%. The IC50 [6] was 4.7 µM and the IC50 [12] was 5 µM.

`NNc1ccc(F)cc1` gave an Activity [1] of 98%, an Activity [2] of 103% and an inhibition [5] of 61%. The IC50 [6] was > 5 µM.

`COc1ccc(/C=N/NC(=O)c2ccncc2)cc1O` gave an Activity [1] of 87%, an Activity [2] of 88% and an inhibition [5] of 91%. It also gave an IC50 [6] of 0.43 µM.

Molecule `NNc1cccc2ccccc12` has an inhibition [5] of 61%.

With `OC/C=N/Nc1nncc2ccccc12` the inhibition [10] was “Active”, the inhibition [7] was “Active” and the Activity [1] was 18%. For the same molecule, the Activity [2] was 82%, the K [3] was 3.3 ×10⁵ /M/s and the inhibition [4] was “Active”. It also gave an IC50 [6] of 0.11 µM.
